Data on 30 compounds can be found in ChEMBL document CHEMBL1799995, “17(R),18(S)-epoxyeicosatetraenoic acid, a potent eicosapentaenoic acid (EPA) derived regulator of cardiomyocyte contraction: structure-activity relationships and stable analogues” (J Med Chem, 2011).

pEC50: −log10 of the molar value. Calls of active or inactive are those of the source. The rule behind the calls is not given here.

Broadly, the pEC50 is the EC50 on a negative log10 scale, so that one unit is a factor of ten. Usually fraction remaining stands for what is left of the initial amount, in per cent.

A short description of data set [1]: Negative chronotropic activity in neonatal Wistar rat Cardiomyocytes assessed as change in heart beating at 30 nM and at 37 degC after 5 mins. Type of data set: functional, Cardiac muscle cell. Summed up:
(§1)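 NRCMs from 1–2-day-old Wistar rats were cultured as monolayers in Halle SM 20-I medium with 10% heat-inactivated FCS and 2 μM fluorodeoxyuridine. Spontaneously beating clusters formed after 5–7 days (120–150 beats/min at 37 °C, inverted microscope). Compounds came from 1000-fold ethanol stocks and were tested at 30 nM final. Beating rates of 6–8 clusters were counted before and 5 min after addition. The change in beats/min is given as mean ± SE, n = 18–40 clusters from ≥3 independent cultures.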

In data set [2] the test system is Cardiac muscle cell. Kind of data set: Inhibition of (Z)-16-(3-ethyloxiran-2-yl)hexadec-11-enoic acid -induced negative chronotropic activity in neonatal Wistar rat Cardiomyocytes at 30 nM after 5 mins. Type of data set: functional, cell-based. In a few lines: (§2)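 NRCMs from 1–2-day-old Wistar rats were cultured as monolayers in Halle SM 20-I medium with 10% heat-inactivated FCS and 2 μM fluorodeoxyuridine. Spontaneously beating clusters formed after 5–7 days (120–150 beats/min). Cells were preincubated with the test antagonist (30 nM final) for 5 min at 37 °C, then the agonist was added (30 nM final). Beating was counted under an inverted microscope.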

A short description of data set [3]: Inhibition of EPA-induced negative chronotropic activity in neonatal Wistar rat Cardiomyocytes at 30 nM after 5 mins. Format: functional, Cardiac muscle cell. Also on record: scale not given: the % may be the effect or the level left.
Data set [4] can be described thus: Inhibition of (5Z,8Z,11Z,14Z)-16-(3-ethyloxiran-2-yl)hexadeca-5,8,11,14-tetraenoic acid-induced negative chronotropic activity in neonatal Wistar rat Cardiomyocytes at 30 nM after 5 mins. Type of data set: functional, Cardiac muscle cell. Also on record: scale not given: the % may be the effect or the level left. Summed up:
as §2

Data set [5] in a line: Inhibition of (5Z,11Z)-16-(3-ethyloxiran-2-yl)hexadeca-5,11-dienoic acid-induced negative chronotropic activity in neonatal Wistar rat Cardiomyocytes at 30 nM after 5 mins. Type of data set: functional, Cardiac muscle cell. Also on record: scale not given: the % may be the effect or the level left. In a few lines:
as §2

Data set [6] can be described thus: Inhibition of (Z)-16-(2-(methylamino)-2-oxoacetamido)hexadec-11-enoic acid-induced negative chronotropic activity in neonatal Wistar rat Cardiomyocytes at 30 nM after 5 mins. Type of data set: functional, Cardiac muscle cell. Also on record: scale not given: the % may be the effect or the level left. Summed up:
as §2

In data set [7] the test system is Cardiac muscle cell. Briefly: Negative chronotropic activity in neonatal Wistar rat Cardiomyocytes assessed as change in heart beating at > 5 nM after 5 mins at 37 degC. Type of data set: functional, cell-based.
Data set [8] is described as follows: Negative chronotropic activity in neonatal Wistar rat Cardiomyocytes assessed as change in heart beating after 5 mins at 37 degC. Type of data set: functional, cell-based. As to conditions: cardiac muscle cell. Summed up:
as §1

The target of data set [9] is T1, Bifunctional epoxide hydrolase 2 (Homo sapiens) (UniProt P34913).
T1 sequence (whole entry): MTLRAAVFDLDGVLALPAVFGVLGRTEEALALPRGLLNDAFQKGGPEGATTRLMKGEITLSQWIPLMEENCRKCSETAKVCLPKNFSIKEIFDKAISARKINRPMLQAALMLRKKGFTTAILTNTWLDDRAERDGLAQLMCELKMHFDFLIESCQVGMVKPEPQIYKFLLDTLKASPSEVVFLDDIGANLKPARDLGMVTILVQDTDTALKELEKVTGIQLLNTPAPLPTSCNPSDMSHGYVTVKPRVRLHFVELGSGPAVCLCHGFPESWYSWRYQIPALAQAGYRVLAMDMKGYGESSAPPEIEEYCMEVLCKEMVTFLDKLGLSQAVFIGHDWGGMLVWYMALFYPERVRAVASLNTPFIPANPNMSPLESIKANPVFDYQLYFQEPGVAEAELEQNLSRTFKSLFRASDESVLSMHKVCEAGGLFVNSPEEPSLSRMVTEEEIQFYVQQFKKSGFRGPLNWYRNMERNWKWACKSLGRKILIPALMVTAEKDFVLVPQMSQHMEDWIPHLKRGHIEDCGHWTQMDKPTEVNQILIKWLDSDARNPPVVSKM
Kind of data set: Inhibition of soluble epoxide hydrolase at 5 uM.

Data set [10] addresses T1, Bifunctional epoxide hydrolase 2 (Homo sapiens). Particulars: 1 to 5 uM.
Data set [11] deals with Liver. Briefly: Metabolic stability in rat liver homogenates assessed as formation of vic-diol 4 by LC-MS analysis. Type of data set: ADME, tissue-based. Particulars: tissue homogenate.
Data set [12] concerns Liver. Kind of data set: Metabolic stability in rat liver homogenates assessed as epoxidation of compound by LC-MS analysis. Particulars: tissue homogenate. Format: ADME, tissue-based.
The subject of data set [13] is Liver. Kind of data set: Metabolic stability in rat liver homogenates assessed as hydroxylation of compound by LC-MS analysis. Format: ADME, tissue-based. Particulars: tissue homogenate. In a few lines: (§3)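 Compounds were incubated with rat liver homogenate plus NADPH for 30 min at 37 °C. Parent compound and hydroxy-metabolites were analysed by LC/MS.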
Data set [14] can be described thus: Metabolic stability in rat liver homogenates after 30 mins by LC-MS analysis. Type of data set: ADME, tissue-based. Summed up: as §3
Data set [15] has as its system Liver. Briefly: Metabolic stability in rat liver homogenates assessed as formation of regioisomeric hydroxy metabolite after 30 mins by LC-MS analysis. Type of data set: ADME, tissue-based. Particulars: tissue homogenate, 0.5 h. In a few lines: as §3
Data set [16] in a line: Metabolic stability in rat liver homogenates assessed as compound remaining after 30 mins by LC-MS analysis. Format: ADME, tissue-based. Summed up:
as §3

As for `O=C(O)CCCCCCCCC/C=C\CCCC[C@@H]1O[C@@H]1CCO`, in data set [1], the Activity is given as -1.4 bpm.
In the case of `CNC(=O)C(=O)NCCCCC#CCCCCCCCCCC(=O)O`, the Activity in data set [1] is -2.6 bpm.
For `O=C(O)CCCCCCCCC/C=C\CCCC[C@H]1O[C@H]1CCO`, the Activity in [1] was -4.8 bpm.
With `CCC1OC1C/C=C\CCCC/C=C\CCCCCCC(=O)O` (stereo not given), the Activity in data set [1] is listed as -2.7 bpm; in data set [3], 90%; in data set [4] it was 90%; in [5] it was 90%; in [6] it was 90%. For the same compound, the result in data set [2] was Active.
In the case of `CCC1OC1CCCC/C=C\CCCC/C=C\CCCC(=O)O` (stereo not given), the Activity in [1] is listed as -19.8 bpm.
For `CCN(C)C(=O)N(C)CCCC/C=C\CCCCCCCCCC(=O)O`, in data set [1], the Activity is -5.8 bpm.
Turning to `CC[C@@H]1O[C@@H]1C/C=C\CCCCCCCCCCCCC(=O)O`, the Activity in [1] was -21.1 bpm.
`CC[C@H]1O[C@H]1C/C=C\CCCCCCCCCCCCC(=O)O`: the Activity in [1] was 0.7 bpm.
In the case of `CC[C@@H]1O[C@@H]1CCCC/C=C\CCCCCCCCCC(=O)O`, the Activity in data set [1] was -20.3 bpm.
As for `CCC1OC1CCCCCCCCCC/C=C\CCCC(=O)O` (stereo not given), the Activity in data set [1] is -0.6 bpm.
For the compound `CNC(=O)C(=O)NCCCC/C=C/CCCCCCCCCC(=O)O`, the Activity in [1] is -4.7 bpm. Further, the outcome in [7] was inactive.
`CC[C@@H]1O[C@@H]1C/C=C\C/C=C\C/C=C\C/C=C\CCCC(=O)O`: in [1], the Activity is given as -21.3 bpm. Further, in data set [8], the pEC50 was 9.00. Besides, in [7], the outcome was Active.
In the case of `CNC(=O)C(=O)NC/C=C\CCCCCCCCCCCCC(=O)O`, the Activity in [1] is given as -1.3 bpm. In addition, the inhibition entry in data set [9] was “inactive”.
As to `CC[C@H]1O[C@H]1C/C=C\C/C=C\C/C=C\C/C=C\CCCC(=O)O`, the Activity in data set [1] was found to be 1.3 bpm.
On the same count and under the same terms, next, `CCCCNC(=O)CCC/C=C\CCCCCCCCCC(=O)O`: -22.4 bpm; `CCCNC(=O)CCCC/C=C\CCCCCCCCCC(=O)O`: -4.7 bpm.
Same read-out and setting: in the case of `CCCC(=O)N(CCCC/C=C\CCCCCCCCCC(=O)O)C(C)C` it was 0.2 bpm; in that of `CCC1OC1CCCCCCCCCCCCCCCC(=O)O` (stereo not given), 0.8 bpm.
For `CCNC(=O)NCCCC/C=C\CCCCCCCCCC(=O)O`, the Activity in data set [1] is given as -27 bpm. For the same compound, the result in [7] was Active. Also, the inhibition result in data set [10] was “Dose-dependent effect”.
Turning to `CCC1OC1C/C=C\CCCCCCCCCCCCC(=O)O` (stereo not given), in [1], the Activity is -1.2 bpm. The outcome in data set [2] was Active.
For the compound `CCNC(=O)NC/C=C\CCCCCCCCCCCCC(=O)O`, the Activity in data set [1] is given as 17.8 bpm.
With `CCC1OC1CCCC/C=C\CCCCCCCCCC(=O)O` (stereo not given), the Activity in data set [1] is recorded as -18.3 bpm.
Consider `CCC1OC1CCCCCCC/C=C\CCCCCCC(=O)O` (stereo not given), for which, in [1], the Activity is listed as -0.6 bpm.
On to `CCCC(=O)NC/C=C\CCCCCCCCCCCCC(=O)O`, for which the Activity in data set [1] amounted to 12.8 bpm.
For the compound `CC[C@H]1O[C@H]1CCCC/C=C\CCCCCCCCCC(=O)O`, the Activity in [1] was 3.3 bpm.
As for `CCC1OC1C/C=C\C/C=C\C/C=C\C/C=C\CCCC(=O)O` (stereo not given), the Activity in [1] was -22.5 bpm. The Stability entry in data set [11], in data set [12] and in data set [13] was “Unstable” in each case. Moreover, the amount remaining at 0.5 h in data set [14] was 20%.
`CCCC(=O)NCCCC/C=C\CCCCCCCCCC(=O)O`: the Activity in [1] is reported as -1.6 bpm.
With `CNC(=O)C(=O)NCCCC/C=C\CCCCCCCCCC(=O)O`, in data set [1], the Activity is -33.7 bpm. The outcome in data set [7] was Active. Also, the Stability result in data set [15] is given as “Stable”. Further, the inhibition entry in [9] is “inactive”. In addition, in [16], the share remaining at 0.5 h was over 85%.
As to `CCC1OC1C/C=C\CCCCCCC/C=C\CCCC(=O)O` (stereo not given), the Activity in data set [1] was determined as 0 bpm.
`CCC(O)C(O)C/C=C\C/C=C\C/C=C\C/C=C\CCCC(=O)O` (stereo not given): the Activity in data set [1] is on record as 0 bpm.
